ATG4B inh – ATG4B protease inhibitors, primary screen, biochemical, fluorescence, uHTS. Cysteine protease ATG4B (Homo sapiens), Q9Y4P1. ATG4B cleavage of LC3-PLA2, NBD-HPC fluorescence, 1 h. inhibition, % at 8.33 µM. 340,000 compounds, 0.51% hits; in the data active means inhibition above about 40%
CSN inh – inhibitors of CSN-mediated cullin deneddylation, primary screen, biochemical, fluorescence polarization, uHTS. AID 651999, 2013. Purified CSN, SCF-Nedd8-OG deneddylation. inhibition, % at 12.5 µM. 360,000 compounds, 0.38% hits. COP9 signalosome complex subunit 5 (Homo sapiens), Q92905;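 active means pattern-corrected inhibition above about 35%, with an unprinted fluorescence ratio check between 0.5 and 1.5, limit read from the data, passing the limit was not always enough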;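 further: 0% = enzyme with substrate and 100% = substrate without enzyme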
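test system = HEK293T-derived human Csn5 enzyme | amount = 0.24 nM Csn5 enzyme, final concentration | medium = Tris/NaCl/DTT buffer, pH 7.5 | schedule = 90 min reaction at room temperature | signal = FP | evaluation = inhibition of Csn5 cleavage, % | compound dosing = single dose of 12.5 µM compound with 0.25% DMSO | probe or stimulus = 10 nM SCFSkp2-Nedd8OG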
rCAG binder – binders of r(CAG) RNA repeats, primary screen, biochemical, fluorescence. inhibition, % at 3 µM. 370,000 compounds, 1.3% hits. AID 651821, 2012. r(CAG) RNA repeat, TO-PRO-1 dye displacement fluorescence;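 active means inhibition above the plate cutoff, the mean of all test compounds on that plate plus 3 SD, cut at about 35% in these data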;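 further: 0% = DMSO alone and 100% = 100 µM mitoxantrone as full dye displacement; higher means more dye released from RNA so lower well fluorescence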
MBD2 inh – inhibitors of MBD2 binding to methylated DNA, primary screen, biochemical, TR-FRET, DNA-binding domain, human; inhibition, % at 4.4 µM; 370,000 compounds, 0.31% hits; AID 686964, 2013; MBD2 binding to methylated oligonucleotide; in the data active means inhibition above about 13%
LEDGF integ inh – blockers of LEDGF/p75-dependent integrase strand transfer – biochemical, TR-FRET, high throughput, primary screen; inhibition, % at 3.7 µM; TR-FRET IN-LEDGF/p75 DNA integration, Eu/Cy5; 370,000 compounds, 0.64% hits; HIV-1 integrase (with human LEDGF/p75);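 active means inhibition above the screen-wide mean plus 3 SD, cut at about 13% in these data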;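 further: signal is the Cy5 over europium emission ratio at 671 and 618 nm; 0% = plate median of compound wells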
UHRF1 binding – UHRF1 methylated DNA binding inhibitors, primary screen, counter-screen for MBD2 inhibitor project, biochemical, TR-FRET, human UHRF1, single concentration | inhibition, % at 4.4 µM | 370,000 compounds, 0.75% hits | E3 ubiquitin-protein ligase UHRF1 (Homo sapiens), Q96T88 | AID 687016, 2013 | UHRF1 binding to methylated oligo; in the data active means inhibition above about 21%;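 further: UHRF1 SRA domain binding a hemimethylated CpG hairpin DNA probe; 0% = median of test compound wells and 100% = reference inhibitor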
Target sequence (Q96T88 whole entry, looked up, the tested form may be a part): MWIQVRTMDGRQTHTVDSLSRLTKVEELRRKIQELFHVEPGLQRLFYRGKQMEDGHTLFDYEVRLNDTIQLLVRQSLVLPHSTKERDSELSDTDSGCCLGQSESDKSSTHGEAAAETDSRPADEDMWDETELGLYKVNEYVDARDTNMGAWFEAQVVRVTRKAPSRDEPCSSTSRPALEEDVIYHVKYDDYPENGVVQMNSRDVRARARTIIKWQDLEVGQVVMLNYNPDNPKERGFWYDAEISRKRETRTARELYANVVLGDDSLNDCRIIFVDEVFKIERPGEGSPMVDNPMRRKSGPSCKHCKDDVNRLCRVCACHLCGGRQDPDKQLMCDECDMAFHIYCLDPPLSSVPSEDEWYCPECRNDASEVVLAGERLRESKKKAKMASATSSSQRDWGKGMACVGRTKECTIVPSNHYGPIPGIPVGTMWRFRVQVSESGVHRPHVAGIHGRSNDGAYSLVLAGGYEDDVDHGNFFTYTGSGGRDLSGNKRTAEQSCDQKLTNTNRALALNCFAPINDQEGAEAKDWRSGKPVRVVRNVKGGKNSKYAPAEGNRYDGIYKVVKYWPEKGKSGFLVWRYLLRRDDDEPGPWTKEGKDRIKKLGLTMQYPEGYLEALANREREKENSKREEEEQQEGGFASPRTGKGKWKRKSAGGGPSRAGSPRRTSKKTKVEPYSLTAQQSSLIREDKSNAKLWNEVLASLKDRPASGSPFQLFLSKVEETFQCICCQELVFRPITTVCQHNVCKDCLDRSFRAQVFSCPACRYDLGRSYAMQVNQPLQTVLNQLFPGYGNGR
UHRF1 DNA bind – UHRF1 methylated DNA binding inhibitors, counter-screen for MBD2 inhibitor project, biochemical, TR-FRET, human UHRF1; shares compounds with MBD2 inh; UHRF1 binding to methylated oligonucleotide; inhibition, % at 4.4 µM; 1,000 compounds, 25% hits; AID 720530, 2013; in the data active means inhibition above about 21%;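 further: UHRF1 SRA domain binding a labeled hemimethylated CpG hairpin DNA; 0% = vehicle only and 100% = reference inhibitor with vehicle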
MBD2 DBD conf – inhibitors of MBD2 binding to methylated DNA, confirmation, biochemical, TR-FRET, DNA-binding domain, human | 1,000 compounds, 26% hits | AID 720531, 2013 | shares compounds with MBD2 inh | TR-FRET MBD2-DBD binding to methylated oligonucleotide | inhibition, % at 4.4 µM
IN multimer act – HIV-1 IN multimer formation enhancers, counter-screen for LEDGF/p75 integration inhibitor project, biochemical, TR-FRET; shares compounds with LEDGF integ inh; TR-FRET HIV-1 integrase multimerization; activation, % at 7.7 µM; 2,000 compounds, 17% hits; in the data active means activation above about 8.9%
TRFRET interf – TR-FRET optical interference artefacts, confirmation, artefact control for LEDGF/p75-dependent integration inhibitor project, biochemical, HIV-1 IN multimerization | inhibition, % at 7.7 µM | 2,000 tested, under 10 active | TR-FRET optical interference counterscreen | AID 1053135, 2014 | shares compounds with LEDGF integ inh;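 active means inhibition above the mean over all tested compounds plus 3 SD, which no compound reached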;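 further: 0% = integrase with antibodies and DMSO and 100% = antibodies without integrase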
LEDGF integ conf – inhibitors of HIV-1 IN-LEDGF/p75 DNA integration, confirmation, biochemical, TR-FRET. shares compounds with LEDGF integ inh. TR-FRET LEDGF/p75-dependent HIV-1 integration. inhibition, % at 3.7 µM. AID 1053136, 2014. 2,000 compounds, 36% hits
Numbers without * were called inactive. Hits are enriched below; roughly 3.1% of the tested compounds scored in any of these assays. Unless noted, no stated cut-off is given here; in the data, active means inhibition above about 14%; inactive means the rest.

Results for CCOc1ccc(-n2c(COc3ccc(C)cc3)nnc2SCC(=O)Nc2ccc(F)c(F)c2)cc1 ?
rCAG binder: 7; MBD2 inh: 2; LEDGF integ inh: 2; UHRF1 binding: -3

Results for COc1ccc(Cl)cc1Nc1nc(NCCO)nc(N2CCCC2)n1 ?
ATG4B inh: -20; CSN inh: 0; rCAG binder: 8; MBD2 inh: 17*; LEDGF integ inh: 24*; UHRF1 binding: 72*; UHRF1 DNA bind: 1; MBD2 DBD conf: 10; IN multimer act: 2; TRFRET interf: -7; LEDGF integ conf: -1

Results for O=C(NC1CCSc2ccccc21)c1cccc(Br)c1 (stereo unspecified) ?
ATG4B inh: 7; CSN inh: -7; rCAG binder: 1; MBD2 inh: -4; LEDGF integ inh: 1; UHRF1 binding: 2

How did N#Cc1cc(N2CCCCC2)c([N+](=O)[O-])cc1C#N do in these assays?
ATG4B inh: -8; CSN inh: 4; rCAG binder: -2; MBD2 inh: -1; LEDGF integ inh: 2; UHRF1 binding: 2

What do the screens show for `CC(C)(C)C(=O)NC1CCN(S(=O)(=O)c2ccccc2F)CC1`?
ATG4B inh: -10; CSN inh: 0; rCAG binder: -5; MBD2 inh: 15*; LEDGF integ inh: 4; UHRF1 binding: -1; UHRF1 DNA bind: 7; MBD2 DBD conf: 3

Results for O=C(C1CCN(c2ncnc3c2sc2cccc(F)c23)CC1)N1CCN(C(=O)C2CCCO2)CC1 (stereo unspecified) ?
rCAG binder: 7; MBD2 inh: 0; LEDGF integ inh: -1; UHRF1 binding: -2

What do the screens show for `C[C@@H]1CN([C@H](C)CO)S(=O)(=O)c2ccc(C#Cc3ccccc3)cc2O[C@@H]1CN(C)C(=O)CN(C)C`?
CSN inh: 1; rCAG binder: 8; MBD2 inh: 3; LEDGF integ inh: -5; UHRF1 binding: -2

What do the screens show for `O=c1c2cc(O)c(O)cc2oc2cc(O)c(C3OC(CO)C(O)C(O)C3O)c(O)c12` (stereo unspecified)?
ATG4B inh: -2; CSN inh: 8; rCAG binder: 9; MBD2 inh: 43*; LEDGF integ inh: 82*; UHRF1 binding: 60*; UHRF1 DNA bind: 45*; MBD2 DBD conf: 40*; IN multimer act: 70*; TRFRET interf: -351; LEDGF integ conf: 86*

What do the screens show for `COCCCNC(=O)CN1C(=O)C2CCCCN2C(=O)c2ccccc21` (stereo unspecified)?
rCAG binder: 0; MBD2 inh: 2; LEDGF integ inh: -6; UHRF1 binding: 0

What do the screens show for `Cc1cc(C)n2c(Nc3ccc4c(c3)OCCO4)c(-c3ccc(C)o3)nc2n1`?
ATG4B inh: -6; CSN inh: 3; rCAG binder: 23; MBD2 inh: 16*; LEDGF integ inh: 24*; UHRF1 binding: 26*; UHRF1 DNA bind: 2; MBD2 DBD conf: 2; IN multimer act: 2; TRFRET interf: -8; LEDGF integ conf: 4

Results for O=C(OCc1cn(Cc2c(F)cccc2F)nn1)N1CCCC1 ?
rCAG binder: 1; MBD2 inh: 3; LEDGF integ inh: -4; UHRF1 binding: -1

Results for CCC[C@H]1[C@@H](OC(=O)Oc2ccc([N+](=O)[O-])cc2)CC[C@@]23CCCN2C(=O)CCC[C@@H]13 ?
MBD2 inh: 4; LEDGF integ inh: 2; UHRF1 binding: -1

Results for CN(C)c1ccc(C(=O)NC2CCCCN(Cc3ccc(Cl)cc3)C2=O)cc1 (stereo unspecified) ?
rCAG binder: 2; MBD2 inh: 0; LEDGF integ inh: 4; UHRF1 binding: -1

How did CCCCN1CC(=O)N2[C@H](C[C@@]3(C)c4ccccc4N(S(=O)(=O)c4ccccc4)[C@@H]23)C1=O do in these assays?
rCAG binder: 5; MBD2 inh: -2; LEDGF integ inh: -3; UHRF1 binding: 6

Results for O=C1Cc2cccc(=O)c(O)c2C(=O)O1 ?
CSN inh: 21; rCAG binder: 6; MBD2 inh: 13*; LEDGF integ inh: 20*; UHRF1 binding: 28*; UHRF1 DNA bind: 28*; MBD2 DBD conf: 11; IN multimer act: 6; TRFRET interf: -31; LEDGF integ conf: 26*

How did O=c1cc(Br)c(O)c(Br)cc1Br do in these assays?
ATG4B inh: -1; CSN inh: 32; rCAG binder: 13; MBD2 inh: 14*; LEDGF integ inh: 46*; UHRF1 binding: 39*; UHRF1 DNA bind: 14; MBD2 DBD conf: -1; IN multimer act: 5; TRFRET interf: -24; LEDGF integ conf: 21*

How did COc1cccc(C(=O)NC2CC3CCCC(C2)N3CC(=O)Nc2ccccc2)c1 (stereo unspecified) do in these assays?
ATG4B inh: -8; CSN inh: 62*; rCAG binder: -4; MBD2 inh: 13*; LEDGF integ inh: 3; UHRF1 binding: 21; UHRF1 DNA bind: 12; MBD2 DBD conf: 5
